From ChEMBL document CHEMBL3525945, “Metabolic switching of BILR 355 in the presence of ritonavir. II. Uncovering novel contributions by gut bacteria and aldehyde oxidase” (Drug Metab Dispos, 2012) come the findings set out here.

Broadly, the Km is the concentration of substrate that gives half-maximal velocity. By Vmax is commonly meant the top rate of the reaction or transport when substrate is in excess.

Data set [1] can be described thus: Drug metabolism in human liver S9 fraction assessed as BILR516 disproportionate human metabolite formation at 5 uM after 60 mins by LC-MS/MS analysis. Format: ADME, subcellular. Conditions: s9, 1 h. The method, boiled down: (§1)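 Pooled human liver microsomes, cytosol or S9 (1 mg/mL) were incubated with BILR 355 (5 μM final) in 0.05 M potassium phosphate pH 7.4 at 37 °C for 60 min. Microsomes and S9 received 2.5 mM NADPH.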

For data set [2], the target named is T1, Cytochrome P450 3A4 (Homo sapiens, UniProt P08684). The experiment in a line: Activity at recombinant CYP3A4 (unknown origin) expressed in baculovirus-infected insect cells treated with 10 uM BILR402 assessed as enzyme-mediated compound formation at 10 uM after 4 mins by LC-MS/MS analysis in presence of NADPH.
T1 sequence (P08684 whole entry): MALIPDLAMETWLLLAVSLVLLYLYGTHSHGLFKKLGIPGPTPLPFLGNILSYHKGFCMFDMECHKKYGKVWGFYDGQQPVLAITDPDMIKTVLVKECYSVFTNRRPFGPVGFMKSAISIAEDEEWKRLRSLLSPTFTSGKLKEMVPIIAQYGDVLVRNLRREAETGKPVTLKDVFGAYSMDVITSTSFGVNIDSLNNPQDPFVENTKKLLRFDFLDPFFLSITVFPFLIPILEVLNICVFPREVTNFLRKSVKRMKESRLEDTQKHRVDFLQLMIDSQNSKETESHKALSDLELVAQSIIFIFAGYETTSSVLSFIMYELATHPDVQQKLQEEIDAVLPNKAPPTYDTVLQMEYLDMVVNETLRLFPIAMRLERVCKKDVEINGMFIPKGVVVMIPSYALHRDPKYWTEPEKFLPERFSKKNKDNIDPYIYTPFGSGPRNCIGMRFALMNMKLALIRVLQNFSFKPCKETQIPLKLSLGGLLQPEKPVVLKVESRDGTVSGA
A short description of data set [3]: Drug excretion in dog feces assessed as metabolite level. Format: ADME, tissue-based, Canis lupus familiaris.
In data set [4] the test system is Liver microsome. The experiment in a line: Drug metabolism in human liver microsomes assessed as BILR516 disproportionate human metabolite formation at 5 uM after 60 mins by LC-MS/MS analysis. Conditions: 1 h. Format: ADME. In outline:
as §1
For orientation: Liver microsomes are a subcellular fraction often used to study metabolism.

Data set [5] relates to Liver cytosol. Description: Drug metabolism in human liver cytosol assessed as BILR402 metabolite formation at 5 uM by LC-MS/MS analysis. Format: ADME, tissue-based. In outline: as §1
Data set [6] concerns Liver cytosol. The experiment in a line: Drug metabolism in human liver cytosol assessed as BILR516 disproportionate human metabolite formation at 5 uM after 60 mins by LC-MS/MS analysis. Format: ADME, tissue-based. Conditions: 1 h. The method, boiled down: as §1
A short description of data set [7]: Drug excretion in rat feces assessed as metabolite level. Format: ADME, tissue-based.
The nature of data set [8]: Drug excretion in mouse feces assessed as unchanged drug level. Format: ADME, tissue-based. Conditions: read-out: Drug excretion.
Data set [9] in a line: Drug metabolism in human liver S9 fraction assessed as BILR402 metabolite formation at 5 uM by LC-MS/MS analysis. Format: ADME, subcellular. Conditions: s9, 5 µM. In outline: as §1
The target of data set [10] is T1, Cytochrome P450 3A4. Description: Activity at recombinant CYP3A4 (unknown origin) expressed in baculovirus-infected insect cells treated with 1 uM BILR402 assessed as enzyme-mediated compound formation after 4 mins by LC-MS/MS analysis in presence of NADPH. Format: ADME. The method, boiled down:
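rCYP3A4 (5 pmol/mL) incubated with BILR 402 at 1 or 10 μM in 0.1 M potassium phosphate/5 mM MgCl2, pH 7.4, with NADPH at 37 °C. Remaining BILR 402 and BILR 355 formed were read at 4 min by LC-MS/MS against a labelled internal standard.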

Data set [11] can be described thus: Drug excretion in mouse feces assessed as metabolite level. Format: ADME, tissue-based.
In data set [12] the test system is Liver microsome. Description: Drug level in human liver microsomes treated with BILR402 at 1 uM by LC-MS/MS analysis in presence of CYP2C19 inhibitor ticlopidine. Format: ADME. In outline:
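BILR 402 (1 μM) was incubated with human liver microsomes (0.05 mg/mL) for 30 min with NADPH, with or without ticlopidine 20 μM final as CYP2C19 inhibitor. BILR 402 depletion and BILR 355 formation were measured by LC-MS/MS.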

A short description of data set [13]: Drug excretion in dog feces assessed as unchanged drug level. Format: ADME, tissue-based, Canis lupus familiaris. Conditions: read-out: Drug excretion.
Data set [14] can be described thus: Drug excretion in rat feces assessed as unchanged drug level. Conditions: read-out: Drug excretion. Format: ADME, tissue-based.
Data set [15] relates to Liver microsome. Description: Drug metabolism in human liver microsomes assessed as BILR402 metabolite formation at 5 uM by LC-MS/MS analysis. Format: ADME. The method, boiled down: as §1
Data set [16] is described as follows: Drug level in human liver S9 fraction treated with BILR402 at 10 uM by LC-MS/MS analysis in presence of NADPH. Format: ADME, subcellular. Conditions: s9, 10 µM. In outline: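 BILR 402 (10 μM final) was incubated with human liver S9 or cytosol (1 mg/mL protein) in 0.05 M potassium phosphate pH 7.4 at 37 °C. Runs were done with or without 2.5 mM NADPH. Samples at 10, 20, 30 and 60 min were quenched in nevirapine/acetonitrile, filtered and analysed by LC-MS/MS; duplicate.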

Substrate in data set [17]: CCN1c2ncc(CCOc3ccnc4ccccc34)cc2C(=O)N(C)c2cccnc21
Description: Drug metabolism in human liver cytosol assessed as aldehyde-oxidase-mediated BILR516 metabolite formation after 10 mins by Eadie-Hofstee plot analysis. Format: ADME, tissue-based. The method, boiled down: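 Human liver cytosol (0.1 mg/mL) was incubated with BILR 402 at 12 concentrations, 0.061–125 μM, for 10 min at 37 °C in 0.05 M potassium phosphate pH 7.4 without NADPH, within the linear range for protein and time. […] Apparent Km and Vmax were derived from the kinetic data.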

As for `CCN1c2ncc(CCOc3cc[n+]([O-])c4ccccc34)cc2C(=O)N(C)c2cccnc21` [BILR 355], the Drug metabolism result is “metabolite_not_detected” in [1]; 0.9 µM at Cytochrome P450 3A4 [2]; “metabolite_not_detected” with Liver microsome [4]; “metabolite_not_detected” in the data set on Liver cytosol [5]; “metabolite_not_detected” in the data set with Liver cytosol [6]; “metabolite_not_detected” in [9]. Further, the Drug metabolism was 0.15 µM at Cytochrome P450 3A4 [10], “metabolite_detected” with Liver microsome [12] and “metabolite_not_detected” in the data set with Liver microsome [15]. Further, the Drug excretion in data set [3], in data set [7] and in [11] was 72.5% each time. Also, the dose excreted in data set [8], in data set [13] and in [14] was 0% throughout.
Consider `CCN1c2ncc(CCOc3cc(=O)[nH]c4ccccc34)cc2C(=O)N(C)c2cccnc21`, for which the Drug metabolism result in data set [16] was “metabolite_detected”.

B1: Aldehyde oxidase (Homo sapiens) (protein)
chain: MDRASELLFYVNGRKVIEKNVDPETMLLPYLRKKLRLTGTKYGCGGGGCGACTVMISRYNPITKRIRHHPANACLIPICSLYGAAVTTVEGIGSTHTRIHPVQERIAKCHGTQCGFCTPGMVMSIYTLLRNHPEPTLDQLTDALGGNLCRCTGYRPIIDACKTFCKTSGCCQSKENGVCCLDQGINGLPEFEEGSKTSPKLFAEEEFLPLDPTQELIFPPELMIMAEKQSQRTRVFGSERMMWFSPVTLKELLEFKFKYPQAPVIMGNTSVGPEVKFKGVFHPVIISPDRIEELSVVNHAYNGLTLGAGLSLAQVKDILADVVQKLPEEKTQMYHALLKHLGTLAGSQIRNMASLGGHIISRHPDSDLNPILAVGNCTLNLLSKEGKRQIPLNEQFLSKCPNADLKPQEILVSVNIPYSRKWEFVSAFRQAQRQENALAIVNSGMRVFFGEGDGIIRELCISYGGVGPATICAKNSCQKLIGRHWNEQMLDIACRLILNEVSLLGSAPGGKVEFKRTLIISFLFKFYLEVSQILKKMDPVHYPSLADKYESALEDLHSKHHCSTLKYQNIGPKQHPEDPIGHPIMHLSGVKHATGEAIYCDDMPLVDQELFLTFVTSSRAHAKIVSIDLSEALSMPGVVDIMTAEHLSDVNSFCFFTEAEKFLATDKVFCVGQLVCAVLADSEVQAKRAAKRVKIVYQDLEPLILTIEESIQHNSSFKPERKLEYGNVDEAFKVVDQILEGEIHMGGQEHFYMETQSMLVVPKGEDQEMDVYVSTQFPKYIQDIVASTLKLPANKVMCHVRRVGGAFGGKVLKTGIIAAVTAFAANKHGRAVRCVLERGEDMLITGGRHPYLGKYKAGFMNDGRILALDMEHYSNAGASLDESLFVIEMGLLKMDNAYKFPNLRCRGWACRTNLPSNTAFRGFGFPQAALITESCITEVAAKCGLSPEKVRIINMYKEIDQTPYKQEINAKNLIQCWRECMAMSSYSLRKVAVEKFNAENYWKKKGLAMVPLKFPVGLGSRAAGQAAALVHIYLDGSVLVTHGGIEMGQGVHTKMIQVVSRELRMPMSNVHLRGTSTETVPNANISGGSVVADLNGLAVKDACQTLLKRLEPIISKNPKGTWKDWAQTAFDESINLSAVGYFRGYESDMNWEKGEGQPFEYFVYGAACSEVEIDCLTGDHKNIRTDIVMDVGCSINPAIDIGQIEGAFIQGMGLYTIEELNYSPQGILHTRGPDQYKIPAICDMPTELHIALLPPSQNSNTLYSSKGLGESGVFLGCSVFFAIHDAVSAARQERGLHGPLTLNSPLTPEKIRMACEDKFTKMIPRDEPGSYVPWNVPI
With B1, in data set [17], the Km was found to be 0.772 µM and the Vmax was 0.000337 µmol/min.
